Reference: ChEMBL document CHEMBL4610127, “Novel Autotaxin Inhibitor for the Treatment of Idiopathic Pulmonary Fibrosis: A Clinical Candidate Discovered Using DNA-Encoded Chemistry” (J Med Chem, 2020)
Calls of active or inactive are those of the source. The rule behind the calls is not given here.

The molecules below were run against T1, Autotaxin (Homo sapiens, UniProt Q13822) (assay: Inhibition of C-terminal FLAG-tagged human autotaxin expressed in Freestyle 293 cells using synthetic substrate FS-3 by fluorescence based assay).
Type: cell-based

Question: `CNC(=O)CN1CN(c2ccccc2)C2(CCN(C(=O)[C@H](NC(=O)c3cccc(Cl)c3)C3CCCCC3)CC2)C1=O` was tested. Which IC50 did it give?
Answer: 3.5 nM

Question: With `Cc1cccc(C(=O)N[C@@H](C(=O)N2CCC3(CC2)C(=O)N(C)CN3c2ccccc2)C2CCCCC2)c1F` as the molecule, how does the IC50 read?
Answer: 1.6 nM

Question: How did the IC50 turn out when `CC(C)[C@@H](NC(=O)c1cccc(F)c1)C(=O)N1CCC2(CC1)C(=O)N(C)CN2c1ccccc1` was run?
Answer: 2.2 nM

Question: Which IC50 does the source give for `Cc1cccc(C(=O)N[C@@H](C(=O)N2CCC3(CC2)C(=O)N(C)CN3c2ccccc2)C(C)C)c1` here?
Answer: 2 nM

Question: Which IC50 does the source give for `CNC(=O)CN1CN(c2ccccc2)C2(CCN(C(=O)[C@H](NC(=O)c3cccc(C)c3F)C3CCCCC3)CC2)C1=O` here?
Answer: 2 nM

Question: `CNC(=O)CN1CN(c2ccccc2)C2(CCN(C(=O)[C@H](NC(=O)c3ccccc3)C3CCCCC3)CC2)C1=O` was tested. Which IC50 did it give?
Answer: 350 nM

Each molecule was assayed against T1, Autotaxin (assay: Inhibition of C-terminal FLAG-tagged human autotaxin expressed in Freestyle 293 cells assessed as reduction in choline release from LPC 16:0 pre-incubated for 10 mins before LPC addition and measured after 1 hr by choline oxidase/HRP coupled assay).
Type: cell-based

Question: How did the IC50 turn out when `Cc1cccc(C(=O)N[C@@H](C(=O)N2CCC3(CC2)C(=O)N(C)CN3c2ccccn2)C2CCCCC2)c1` was run?
Answer: 905 nM

Question: For `Cc1ccc(C(F)(F)F)cc1C(=O)N[C@@H](C(=O)N1CCC2(CC1)C(=O)N(C)C(=O)N2c1ccc2[nH]ncc2c1)C(C)C`, which IC50 is on record?
Answer: 4900 nM

Question: `CC(C)[C@H](NC(=O)c1cc(C(F)(F)F)ccc1F)C(=O)N1CCC2(CC1)C(=O)N(C)C(=O)N2c1ccc2[nH]ncc2c1` was tested. Which IC50 did it give?
Answer: 10000 nM

Question: With `CC(C)[C@@H](NC(=O)c1cc(C(F)(F)F)ccc1F)C(=O)N1CCC2(CC1)C(=O)N(C)C(=O)N2c1cccc(Cl)c1` as the molecule, how does the IC50 read?
Answer: 46 nM

Question: For `CC(C)[C@@H](NC(=O)c1cc(C(F)(F)F)ccc1F)C(=O)N1CCC2(CC1)C(=O)N(C)C(=O)N2c1ccccc1`, which IC50 is on record?
Answer: 100 nM

Question: How did the IC50 turn out when `Cc1cccc(C(=O)N[C@H](C(=O)N2CCC3(CC2)C(=O)N(C)CN3c2ccccc2)C2CCOCC2)c1` was run?
Answer: 10000 nM

Question: `CC(C)[C@@H](NC(=O)c1cccc(C(F)(F)F)c1)C(=O)N1CCC2(CC1)C(=O)N(C)C(=O)N2c1ccc2[nH]ncc2c1` was tested. Which IC50 did it give?
Answer: 340 nM

Question: With `CC(C)[C@@H](NC(=O)c1cc(C(F)(F)F)ccc1F)C(=O)N1CCC2(CC1)C(=O)N(C)CN2c1ccc2[nH]ncc2c1` as the molecule, how does the IC50 read?
Answer: 13.4 nM

Question: `Cc1cccc(C(=O)N[C@@H](C(=O)N2CCC3(CC2)C(=O)N(C)CN3c2ccccc2)C2CCCCC2)c1F` was tested. Which IC50 did it give?
Answer: 56 nM

Question: Which IC50 does the source give for `CN1C(=O)N(c2ccc3[nH]ncc3c2)C2(CCN(C(=O)CNC(=O)c3cc(C(F)(F)F)ccc3F)CC2)C1=O` here?
Answer: 10000 nM

Question: `Cc1cccc(C(=O)N[C@@H](C(=O)N2CCC3(CC2)C(=O)N(C)CN3c2ccccc2)C2CCOCC2)c1` was tested. Which IC50 did it give?
Answer: 623 nM

Question: Which IC50 does the source give for `CC(C)[C@@H](NC(=O)c1cc(C(F)(F)F)ccc1Cl)C(=O)N1CCC2(CC1)C(=O)N(C)C(=O)N2c1ccc2[nH]ncc2c1` here?
Answer: 1470 nM

Question: Which IC50 does the source give for `Cc1cccc(C(=O)N[C@@H](C(=O)N2CCC3(CC2)C(=O)N(C)CN3C2CC2)C2CCCCC2)c1F` here?
Answer: 819 nM

Question: For `CNC(=O)CN1CN(c2ccccc2)C2(CCN(C(=O)[C@H](NC(=O)c3cccc(C)c3F)C3CCCCC3)CC2)C1=O`, which IC50 is on record?
Answer: 86 nM

Question: `Cc1ccc(N2C(=O)N(C)C(=O)C23CCN(C(=O)[C@H](NC(=O)c2cc(C(F)(F)F)ccc2F)C(C)C)CC3)cc1` was tested. Which IC50 did it give?
Answer: 38 nM

Question: Which IC50 does the source give for `CC(C)[C@@H](NC(=O)c1cc(C(F)(F)F)ccc1F)C(=O)N1CCC2(CC1)C(=O)N(C)C(=O)N2c1ccc(C(=O)O)cc1` here?
Answer: 31 nM

Question: How did the IC50 turn out when `CN1C(=O)N(c2ccc3[nH]ncc3c2)C2(CCN(C(=O)[C@H](NC(=O)c3cc(C(F)(F)F)ccc3F)C3CCCC3)CC2)C1=O` was run?
Answer: 34 nM

Question: With `Cc1cccc(C(=O)N[C@@H](C(=O)N2CCC3(CC2)C(=O)N(C)C(=O)N3c2ccccc2)C(C)C)c1F` as the molecule, how does the IC50 read?
Answer: 683 nM

Each molecule was assayed on Mus musculus (assay: Anti-fibrotic activity in C57BL/6 mouse model of bleomycin-induced lung fibrosis assessed as reduction in hydroxyproline levels at 30 to 100 mg/kg, po BID dosed until day 21 starting one day prior to bleomycin treatment).
Type: functional, organism-based
Outline: (§1)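 Mice received oral doses of 30, 100 or 300 mg/kg BID. Prophylactic arm started one day before bleomycin; therapeutic arm started seven days after. Mice were sacrificed 21 days post-bleomycin and lung hydroxyproline was measured per mouse. Group medians were compared with bleomycin + vehicle by p-value. Reference inhibitor control: 30 and 100 mg/kg BID.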

Question: How did the Activity turn out when `CCc1nc2c(C)cc(N3CCN(CC(=O)N4CC(O)C4)CC3)cn2c1N(C)c1nc(-c2ccc(F)cc2)c(C#N)s1` was run?
Answer: Active

These molecules were tested on Mus musculus (assay: Anti-fibrotic activity in C57BL/6 mouse model of bleomycin-induced lung fibrosis assessed as reduction in hydroxyproline levels at 30 to 100 mg/kg, po BID for 21 days dosed 7 days after bleomycin treatment).
Type: functional, organism-based
Outline: as §1

Question: Which Activity does the source give for `CCc1nc2c(C)cc(N3CCN(CC(=O)N4CC(O)C4)CC3)cn2c1N(C)c1nc(-c2ccc(F)cc2)c(C#N)s1` here?
Answer: Active
